Experimental data from ChEMBL document CHEMBL1122519, “Bispyridinamines: a new class of topical antimicrobial agents as inhibitors of dental plaque” (1984).

Experiments:
Streptococcus mutans [1] = test: Compound is evaluated for the effect of saliva upon the antiplaque activity at 0% of saliva and at 0.005 percentage of compound; + = Slight staining; assay type: functional, organism-based
Method in brief: (§1)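 Hydroxylapatite plates were treated twice daily with 1-min exposures to aqueous compound (0.001–0.1%), air-dried and rinsed. They were then incubated anaerobically at 37 °C with S. mutans in sucrose medium for 48 h. The medium held 0, 5 or 50% pooled, centrifuged, filter-sterilised human saliva. Plaque and plate staining were scored visually after FD&C Red No. 3 dye. Staining was scored on plates run without organism.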

Streptococcus mutans [2] = test: (§2) Compound is evaluated for the effect of saliva upon the antiplaque activity at 50% of saliva and at 0.01 percentage of compound; - = No staining; assay type: functional, organism-based; method in brief: as §1
Streptococcus mutans [3] = test: Compound is evaluated for the effect of saliva upon the antiplaque activity at 50% of saliva and at 0.01 percentage of compound; + = Slight plaque accumulation; assay type: functional, organism-based; method in brief: as §1
Streptococcus mutans [4] = test: Compound is evaluated for the effect of saliva upon the antiplaque activity at 50% of saliva and at 0.005 percentage of compound; - = No staining; assay type: functional, organism-based; method in brief: as §1
Streptococcus mutans [5] = test: Compound is evaluated for the effect of saliva upon the antiplaque activity at 50% of saliva and at 0.1 percentage of compound; + = Slight plaque accumulation; assay type: functional, organism-based; method in brief: as §1
Streptococcus mutans [6] = test: Compound is evaluated for the effect of saliva upon the staining potential at 0% of saliva and at 0.001 percentage of compound; - = No staining; assay type: functional, organism-based; method in brief: as §1
Streptococcus mutans [7] = test: Compound is evaluated for the effect of saliva upon the antiplaque activity at 0% of saliva and at 0.001 percentage of compound; - = No plaque accumulation; assay type: functional, organism-based; method in brief: as §1
Streptococcus mutans [8] = test: Compound is evaluated for the effect of saliva upon the antiplaque activity at 0% of saliva and at 0.005 percentage of compound; - = No plaque accumulation; assay type: functional, organism-based; method in brief: as §1
Streptococcus mutans [9] = test: (§3) Compound is evaluated for the effect of saliva upon the antiplaque activity at 0% of saliva and at 0.01 percentage of compound; - = No plaque accumulation; assay type: functional, organism-based; method in brief: as §1
Streptococcus mutans [10] = test: Compound is evaluated for the effect of saliva upon the antiplaque activity at 5% of saliva and at 0.01 percentage of compound; + = Slight plaque accumulation; assay type: functional, organism-based; method in brief: as §1
Streptococcus mutans [11] = test: Compound is evaluated for the effect of saliva upon the antiplaque activity at 0% of saliva and at 0.1 percentage of compound; - = No staining; assay type: functional, organism-based; method in brief: as §1
Streptococcus mutans [12] = test: Compound is evaluated for the effect of saliva upon the antiplaque activity at 5% of saliva and at 0.005 percentage of compound; + = Slight plaque accumulation; assay type: functional, organism-based; method in brief: as §1
Streptococcus mutans [13] = test: Compound is evaluated for the effect of saliva upon the antiplaque activity at 0% of saliva and at 0.1 percentage of compound; - = No plaque accumulation; assay type: functional, organism-based; method in brief: as §1
Streptococcus mutans [14] = test: Compound is evaluated for the inhibition of plaque-forming enzyme of Streptococcus mutans OMZ-61; assay type: functional
Method in brief: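 S. mutans OMZ-61 was grown anaerobically at 37 °C for 24 h in glucose medium. The cell-free filtrate, adjusted to pH 5.5, served as the dextran/levan sucrase source. Reactions contained 3 μmol 14C-sucrose in citrate phosphate buffer pH 5.5 with 4% EtOH and ran 2 h at 37 °C. MeOH-insoluble polysaccharide was counted by scintillation. Compounds were tested at 50, 160 and 500 μg base/mL, with lower levels if needed, and I50 was read graphically.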

Streptococcus mutans [15] = test: Compound is evaluated for the effect of saliva upon the antiplaque activity at 0% of saliva and at 0.01 percentage of compound; + = Slight staining; assay type: functional, organism-based; method in brief: as §1
Streptococcus mutans [16] = test: Compound is evaluated for the effect of saliva upon the antiplaque activity at 50% of saliva and at 0.1 percentage of compound; - = No staining; assay type: functional, organism-based; method in brief: as §1
Streptococcus mutans [17] = test: Compound is evaluated for the effect of saliva upon the antiplaque activity at 5% of saliva and at 0.01 percentage of compound; - = No staining; assay type: functional, organism-based; method in brief: as §1
Streptococcus mutans [18] = test: as §3; assay type: functional, organism-based; remark: listed apart in the source
Method in brief: (§4)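 Hydroxylapatite plate antiplaque assay against S. mutans run for 48 h, with two 1-min exposures to aqueous compound per 24 h. Growth medium contained 0, 5 or 50% pooled human saliva (paraffin-stimulated, centrifuged, filtered, membrane-sterilized). Plaque was stained with FD&C Red No. 3 and graded none, slight or moderate. Staining potential was scored on plates run without inoculum and graded none or slight.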

Escherichia coli [19] = test: Antimicrobial minimum inhibitory concentration against Escherichia coli 100/B22; assay type: functional
Method in brief: (§5)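 Serial twofold tube dilution in tryptose phosphate broth. Each compound was prepared as a 1000 μg/mL aqueous stock and diluted in double-strength broth, then 2×10^5 cells were added. Tubes were incubated aerobically at 37 °C for 24 h. The MIC was taken as the lowest concentration with no visible growth.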

Staphylococcus aureus [20] = test: Minimum antimicrobial inhibitory concentration against Staphylococcus aureus; assay type: functional; method in brief: as §5
Streptococcus mutans [21] = test: Compound is evaluated for the effect of saliva upon the antiplaque activity at 0% of saliva and at 0.025 percentage of compound; + = Slight staining; assay type: functional, organism-based; method in brief: as §4
Streptococcus mutans [22] = test: Compound is evaluated for the effect of saliva upon the antiplaque activity at 0% of saliva and at 0.05 percentage of compound; + = Slight staining; assay type: functional, organism-based; method in brief: as §4
Streptococcus mutans [23] = test: Compound is evaluated for the effect of saliva upon the antiplaque activity at 0% of saliva and at 0.025 percentage of compound; - = No plaque accumulation; assay type: functional, organism-based; method in brief: as §4
Streptococcus mutans [24] = test: Compound is evaluated for the effect of saliva upon the antiplaque activity at 50% of saliva and at 0.05 percentage of compound; - = No staining; assay type: functional, organism-based; method in brief: as §4
Streptococcus mutans [25] = test: Compound is evaluated for the effect of saliva upon the antiplaque activity at 50% of saliva and at 0.025 percentage of compound; - = No plaque accumulation; assay type: functional, organism-based; method in brief: as §4
Pseudomonas aeruginosa [26] = test: Minimum antimicrobial inhibitory concentration against Pseudomonas aeruginosa MGH-2; assay type: functional; method in brief: as §5
Escherichia coli [27] = test: Antimicrobial minimum inhibitory concentration against Escherichia coli AB1932-1; assay type: functional; method in brief: as §5
Streptococcus mutans [28] = test: Compound is evaluated for the effect of saliva upon the antiplaque activity at 50% of saliva and at 0.05 percentage of compound; - = No plaque accumulation; assay type: functional, organism-based; method in brief: as §4
Streptococcus mutans [29] = test: Compound is evaluated for the growth inhibition of Streptococcus mutans OMZ-61; assay type: functional
Streptococcus mutans [30] = test: as §2; assay type: functional, organism-based; method in brief: as §4; remark: listed apart in the source
Streptococcus mutans [31] = test: Compound is evaluated for the effect of saliva upon the antiplaque activity at 50% of saliva and at 0.025 percentage of compound; - = No staining; assay type: functional, organism-based; method in brief: as §4
Proteus mirabilis [32] = test: Minimum antimicrobial inhibitory concentration against Proteus mirabilis MGH-1; assay type: functional; method in brief: as §5
Streptococcus mutans [33] = test: Compound is evaluated for the effect of saliva upon the antiplaque activity at 0% of saliva and at 0.05 percentage of compound; - = No plaque accumulation; assay type: functional, organism-based; method in brief: as §4
Klebsiella pneumoniae = test: Minimum inhibitory concentration against Klebsiella pneumonia 39645; assay type: functional; method in brief: as §5
Escherichia coli [34] = test: Minimum inhibitory concentration against Escherichia coli (Vogel); assay type: functional; method in brief: as §5
Streptococcus mutans [35] = test: Compound is evaluated for the effect of saliva upon the staining potential at 0% of saliva and at 0.01 percentage of compound; + = Slight staining; assay type: functional, organism-based; method in brief: as §4
Streptococcus mutans [36] = test: Minimum plaque inhibitory concentration using a standard test organism, Streptococcus mutans OMZ-61; assay type: functional, organism-based
Method in brief: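 Ceramic hydroxylapatite plates were soaked twice for 1 min each in compound at […] (aqueous), air-dried and rinsed, then hung in sucrose beef-extract medium (pH 7.0) inoculated with late-log S. mutans OMZ-61. Incubation was anaerobic at 37 °C for 24 h, and treatment plus reinoculation were repeated for a second 24 h. Plaque was stained with 1% FD&C Red No. 3 and scored visually. The value is the lowest concentration giving no plaque while medium growth matched control.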

Streptococcus mutans [37] = test: Compound is evaluated for the effect of saliva upon the antiplaque activity at 50% of saliva and at 0.01 percentage of compound; assay type: functional, organism-based; method in brief: as §4
Pseudomonas aeruginosa [38] = test: Compound is evaluated for the antimicrobial minimum inhibitory concentration against Pseudomonas aeruginosa MGH-1; assay type: functional
Streptococcus mutans [39] = test: Compound is evaluated for minimum plaque inhibitory concentration using a standard test organism, Streptococcus mutans OMZ-61; assay type: functional
Method in brief: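 S. mutans OMZ-61 in pH 7.0 beef extract–trypticase medium with 0.5% sucrose. Sterile ceramic hydroxylapatite plates got two 1-min soaks in 0.1–0.001% compound, each followed by 1-min air-drying, then a 5-min water rinse. Plates were put in inoculated medium at 37 °C anaerobically for 24 h. The cycle was repeated for a second 24 h. Plaque was stained with 1% FD&C Red No. 3. Value is the lowest concentration completely preventing plaque.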

Proteus mirabilis [40] = test: Compound is evaluated for the antimicrobial minimum inhibitory concentration against Proteus mirabilis MGH-1; assay type: functional; method in brief: as §5
Staphylococcus aureus [41] = test: Compound is evaluated for the antimicrobial minimum inhibitory concentration against Staphylococcus aureus (Smith); assay type: functional; method in brief: as §5

Structure (SMILES): CCCCCCCCCCCCCCCC[n+]1ccccc1.[Cl-]
- Staining potential (Streptococcus mutans [1]): No staining
- Staining potential (Streptococcus mutans [2]): No staining
- Plaque accum (Streptococcus mutans [3]): No plaque accumulation
- Staining potential (Streptococcus mutans [4]): No staining
- Plaque accum (Streptococcus mutans [5]): No plaque accumulation
- Staining potential (Streptococcus mutans [6]): No staining
- Plaque accum (Streptococcus mutans [7]): No plaque accumulation
- Plaque accum (Streptococcus mutans [8]): No plaque accumulation
- Plaque accum (Streptococcus mutans [9]): No plaque accumulation
- Plaque accum (Streptococcus mutans [10]): No plaque accumulation
- Staining potential (Streptococcus mutans [11]): No staining
- Plaque accum (Streptococcus mutans [12]): No plaque accumulation
- Plaque accum (Streptococcus mutans [13]): No plaque accumulation
- I50 (Streptococcus mutans [14]): 95 (ug of base) ml-1
- Staining potential (Streptococcus mutans [15]): No staining
- Staining potential (Streptococcus mutans [16]): No staining
- Staining potential (Streptococcus mutans [17]): No staining

Structure (SMILES): CCCCC(CC)CNC(=N)NC(=N)NCCCCCCNC(=N)NC(=N)NCC(CC)CCCC.Cl.Cl (stereo unspecified) [ALEXIDINE DIHYDROCHLORIDE]
- Plaque accum (Streptococcus mutans [18]): No plaque accumulation
- MIC (Escherichia coli [19]): 1 µg/mL
- MIC (Staphylococcus aureus [20]): 0.5 µg/mL
- Staining potential (Streptococcus mutans [21]): No staining
- Staining potential (Streptococcus mutans [22]): No staining
- Plaque accum (Streptococcus mutans [23]): No plaque accumulation
- Staining potential (Streptococcus mutans [24]): No staining
- Plaque accum (Streptococcus mutans [25]): No plaque accumulation
- MIC (Pseudomonas aeruginosa [26]): 15.6 µg/mL
- MIC (Escherichia coli [27]): 1 µg/mL
- Plaque accum (Streptococcus mutans [28]): No plaque accumulation
- MIC (Streptococcus mutans [29]): 0.5 (ug of base) ml-1
- Staining potential (Streptococcus mutans [30]): No staining
- Staining potential (Streptococcus mutans [31]): No staining
- MIC (Proteus mirabilis [32]): 31.3 µg/mL
- Plaque accum (Streptococcus mutans [33]): No plaque accumulation
- I50 (Streptococcus mutans [14]): 156 (ug of base) ml-1
- MIC (Klebsiella pneumoniae): 3.9 µg/mL
- MIC (Escherichia coli [34]): 2 µg/mL
- Staining potential (Streptococcus mutans [35]): No staining
- Concentration (Streptococcus mutans [36]): 0.005%
- Plaque accum (Streptococcus mutans [37]): No plaque accumulation

Structure (SMILES): Br.Br.N=c1ccn(CCCCn2ccc(=N)cc2)cc1
- MIC (Pseudomonas aeruginosa [38]): > 500 µg/mL
- Min plague Inhibitory (Streptococcus mutans [39]): >1%
- MIC (Proteus mirabilis [40]): > 500 µg/mL
- MIC (Staphylococcus aureus [41]): 125 µg/mL
- MIC (Klebsiella pneumoniae): > 500 µg/mL
- MIC (Escherichia coli [34]): 500 µg/mL

Structure (SMILES): Br.Br.N=c1ccn(CCCCCCn2ccc(=N)cc2)cc1
- MIC (Pseudomonas aeruginosa [38]): > 500 µg/mL
- Min plague Inhibitory (Streptococcus mutans [39]): >1%
- MIC (Proteus mirabilis [40]): > 500 µg/mL
- MIC (Staphylococcus aureus [41]): 250 µg/mL
- MIC (Klebsiella pneumoniae): > 500 µg/mL
- MIC (Escherichia coli [34]): 500 µg/mL
